pIC50: −log10 of the molar value.
Experiments:
[1] = target: T1, Cytochrome P450 11B1, mitochondrial (Homo sapiens, UniProt P15538); assay: Inhibition of human CYP11B1 expressed in hamster V79MZ cells using [1,2-3H]-11-deoxycorticosterone as substrate after 6 hrs by HPLC analysis; assay type: cell-based
T1 sequence (P15538 whole entry): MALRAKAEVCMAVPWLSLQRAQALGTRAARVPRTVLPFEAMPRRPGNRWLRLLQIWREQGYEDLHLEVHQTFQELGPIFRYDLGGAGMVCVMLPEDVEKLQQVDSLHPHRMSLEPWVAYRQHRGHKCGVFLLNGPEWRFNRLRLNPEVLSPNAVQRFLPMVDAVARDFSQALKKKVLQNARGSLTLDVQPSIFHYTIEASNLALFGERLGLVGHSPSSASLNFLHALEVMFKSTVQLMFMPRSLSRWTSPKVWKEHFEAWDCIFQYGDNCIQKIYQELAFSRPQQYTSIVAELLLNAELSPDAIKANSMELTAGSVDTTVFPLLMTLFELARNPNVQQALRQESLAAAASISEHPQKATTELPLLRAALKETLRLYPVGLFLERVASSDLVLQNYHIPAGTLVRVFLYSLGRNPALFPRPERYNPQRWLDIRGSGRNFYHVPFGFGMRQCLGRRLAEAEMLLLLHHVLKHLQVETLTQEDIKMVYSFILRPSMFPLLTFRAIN
Summary of the method: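 V79MZ cells expressing recombinant human CYP11B1 or CYP11B2, or rat CYP11B1, incubated with [1,2-³H]-11-deoxycorticosterone (100 nM) and inhibitor over a range of concentrations; ketoconazole as reference.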

[2] = target: CYP2C9 (Homo sapiens, UniProt P11712); assay: Inhibition of recombinant human CYP2C9 expressed in baculovirus infected insect cell microsomes at 1 uM relative to control; assay type: ADME
Summary of the method: (§1)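 Recombinant human CYP1A2, 2B6, 2C9, 2C19, 2D6 and 3A4 in baculovirus-infected insect-cell microsomes, assayed per kit instructions; test compound at 1 µM, percent inhibition.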

[3] = target: T2, CYP19A1 (Homo sapiens, UniProt P11511); assay: Inhibition of human placental microsomal CYP19A1 at 2 uM using [1beta-3H]-androstenedione as substrate after 20 mins in presence of NADPH by scintillation spectrometric method relative to control; assay type: ADME; conditions: placental microsomes, probe [1beta-3H]-androstenedione
T2 sequence (P11511 whole entry): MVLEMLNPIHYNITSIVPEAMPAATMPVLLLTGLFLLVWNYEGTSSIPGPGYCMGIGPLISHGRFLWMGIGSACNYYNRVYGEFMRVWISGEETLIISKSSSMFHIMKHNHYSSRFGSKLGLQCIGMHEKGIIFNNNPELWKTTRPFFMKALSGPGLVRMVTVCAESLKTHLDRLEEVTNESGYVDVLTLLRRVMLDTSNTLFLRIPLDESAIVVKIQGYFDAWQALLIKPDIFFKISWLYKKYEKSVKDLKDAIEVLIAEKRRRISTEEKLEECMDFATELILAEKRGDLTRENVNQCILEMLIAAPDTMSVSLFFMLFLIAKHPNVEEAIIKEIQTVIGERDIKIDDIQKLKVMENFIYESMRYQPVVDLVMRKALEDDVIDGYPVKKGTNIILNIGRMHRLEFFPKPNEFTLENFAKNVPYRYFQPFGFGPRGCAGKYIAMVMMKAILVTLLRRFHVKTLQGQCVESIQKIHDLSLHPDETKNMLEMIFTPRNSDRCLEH
Summary of the method: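 Human placental microsomal CYP19A1; [1β-³H]androstenedione (500 nM) as substrate; test compounds at 2 µM; fadrozole and aminoglutethimide as references.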

[4] = system: Salmonella typhimurium; assay: Mutagenicity in Salmonella typhimurium TA98 up to 100 uM in presence of rat liver S9 fraction by Ames 2 assay; assay type: toxicity; conditions: salmonella enterica subsp. enterica serovar typhimurium
Summary of the method: (§2)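 AMES II kit with Salmonella typhimurium TA98 and TA7001–TA7006, run with or without rat liver S9 fraction according to the kit instructions.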

[5] = Aqueous solubility of the compound in 2% DMSO up to 24 hrs; assay type: physicochemical
[6] = Half life in rat liver S9 fractions at 1 uM in presence of NADPH/UDPGA by LC-MS/MS analysis; assay type: ADME, tissue-based
Summary of the method: (§3)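 Samples taken at 0, 5, 15 and 60 min, stopped with cold acetonitrile containing internal standard. Remaining parent measured by LC-MS/MS.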

[7] = target: CYP3A4 (Homo sapiens, UniProt P08684); assay: Inhibition of recombinant human CYP3A4 expressed in baculovirus infected insect cell microsomes at 1 uM relative to control; assay type: ADME; summary of the method: as §1
[8] = target: T3, CYP1A2 (Homo sapiens, UniProt P05177); assay: Inhibition of recombinant human CYP1A2 expressed in baculovirus infected insect cell microsomes at 1 uM relative to control; assay type: ADME; summary of the method: as §1
T3 sequence (P05177 whole entry): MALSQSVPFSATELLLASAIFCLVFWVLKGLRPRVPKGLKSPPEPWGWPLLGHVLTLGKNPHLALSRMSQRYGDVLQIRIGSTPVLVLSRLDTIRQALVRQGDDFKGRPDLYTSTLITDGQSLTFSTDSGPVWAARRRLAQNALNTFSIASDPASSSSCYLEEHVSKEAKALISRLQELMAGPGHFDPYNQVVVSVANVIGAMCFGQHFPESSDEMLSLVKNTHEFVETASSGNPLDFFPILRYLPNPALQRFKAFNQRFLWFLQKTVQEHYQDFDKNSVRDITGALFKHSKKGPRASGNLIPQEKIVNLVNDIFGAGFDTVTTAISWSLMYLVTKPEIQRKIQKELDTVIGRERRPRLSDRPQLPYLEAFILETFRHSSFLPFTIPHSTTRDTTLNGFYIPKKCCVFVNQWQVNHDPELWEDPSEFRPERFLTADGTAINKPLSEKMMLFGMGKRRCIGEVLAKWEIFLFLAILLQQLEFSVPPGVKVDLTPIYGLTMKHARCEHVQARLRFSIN

[9] = system: Salmonella typhimurium; assay: Mutagenicity in Salmonella typhimurium TA98 up to 100 uM by Ames 2 assay; assay type: toxicity; conditions: salmonella enterica subsp. enterica serovar typhimurium; summary of the method: as §2
[10] = system: Salmonella typhimurium; assay: Mutagenicity in Salmonella typhimurium TA7001/7002/7003/7004/7005/7006 up to 100 uM in presence of rat liver S9 fraction by Ames 2 assay; assay type: toxicity; conditions: salmonella enterica subsp. enterica serovar typhimurium; summary of the method: as §2
[11] = target: CYP2C19 (Homo sapiens, UniProt P33261); assay: Inhibition of recombinant human CYP2C19 expressed in baculovirus infected insect cell microsomes at 1 uM relative to control; assay type: ADME; summary of the method: as §1
[12] = Half life in human liver S9 fractions at 1 uM in presence of NADPH/UDPGA by LC-MS/MS analysis; assay type: ADME; summary of the method: as §3

CYP2C19, sequence (P33261 whole entry): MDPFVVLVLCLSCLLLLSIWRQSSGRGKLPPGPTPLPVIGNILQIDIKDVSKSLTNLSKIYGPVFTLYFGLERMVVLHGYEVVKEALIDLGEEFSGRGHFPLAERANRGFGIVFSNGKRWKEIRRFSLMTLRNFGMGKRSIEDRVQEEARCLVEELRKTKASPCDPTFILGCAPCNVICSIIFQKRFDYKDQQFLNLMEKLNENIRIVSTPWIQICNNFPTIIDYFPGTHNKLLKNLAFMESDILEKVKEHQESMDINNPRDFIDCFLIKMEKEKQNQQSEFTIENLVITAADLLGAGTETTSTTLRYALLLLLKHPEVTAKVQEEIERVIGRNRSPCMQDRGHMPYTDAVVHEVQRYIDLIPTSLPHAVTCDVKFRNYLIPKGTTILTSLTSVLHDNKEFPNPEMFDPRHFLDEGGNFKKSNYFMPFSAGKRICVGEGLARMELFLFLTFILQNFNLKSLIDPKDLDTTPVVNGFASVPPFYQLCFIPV
CYP2C9, sequence (P11712 whole entry): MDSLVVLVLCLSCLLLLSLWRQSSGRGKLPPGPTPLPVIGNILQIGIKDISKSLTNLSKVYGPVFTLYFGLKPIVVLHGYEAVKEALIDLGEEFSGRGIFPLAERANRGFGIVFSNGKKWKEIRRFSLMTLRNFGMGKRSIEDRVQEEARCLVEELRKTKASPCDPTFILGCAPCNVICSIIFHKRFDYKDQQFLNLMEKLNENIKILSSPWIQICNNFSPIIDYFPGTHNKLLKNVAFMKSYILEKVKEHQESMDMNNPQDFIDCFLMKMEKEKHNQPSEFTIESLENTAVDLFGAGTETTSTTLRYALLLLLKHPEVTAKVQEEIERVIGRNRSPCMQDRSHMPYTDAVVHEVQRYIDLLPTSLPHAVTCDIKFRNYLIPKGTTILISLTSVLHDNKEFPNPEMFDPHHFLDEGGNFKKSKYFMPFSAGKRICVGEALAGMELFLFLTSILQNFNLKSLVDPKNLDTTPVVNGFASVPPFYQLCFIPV
CYP3A4, sequence (P08684 whole entry): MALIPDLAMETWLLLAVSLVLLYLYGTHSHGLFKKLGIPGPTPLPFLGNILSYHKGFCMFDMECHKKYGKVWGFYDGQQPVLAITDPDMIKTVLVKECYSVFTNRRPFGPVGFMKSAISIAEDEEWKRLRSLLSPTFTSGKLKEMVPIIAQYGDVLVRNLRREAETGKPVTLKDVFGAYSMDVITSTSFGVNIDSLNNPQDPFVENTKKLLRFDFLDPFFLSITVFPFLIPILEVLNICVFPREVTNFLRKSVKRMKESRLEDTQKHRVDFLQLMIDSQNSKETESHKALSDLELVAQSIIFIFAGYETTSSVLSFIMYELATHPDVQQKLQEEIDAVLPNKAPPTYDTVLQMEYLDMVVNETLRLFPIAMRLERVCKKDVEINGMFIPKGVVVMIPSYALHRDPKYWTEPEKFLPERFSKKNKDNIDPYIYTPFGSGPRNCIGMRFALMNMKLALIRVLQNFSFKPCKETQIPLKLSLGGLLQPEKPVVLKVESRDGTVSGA

| pIC50 [1] | inhibition at 1 µM [2] [%] | inhibition at 20 min, 2 µM [3] [%] | solubility at 24 h [5] [µM] | half-life at 1 µM [6] [h] | inhibition at 1 µM [7] [%] | inhibition at 1 µM [8] [%] | inhibition at 1 µM [11] [%] | half-life at 1 µM [12] [h] | Structure (SMILES) | Activity [4] | Activity [9] | Activity [10] |
| --- | --- | --- | --- | --- | --- | --- | --- | --- | --- | --- | --- | --- |
| 8.30 | 28 | ≤ 9 | > 200 | 0.5 | 61 | 54 | 8 | 2.42 | Cc1cncc(Cc2cc(-c3ccccc3)no2)c1 | Non-Toxic | Non-Toxic | Non-Toxic |
| 8.70 | 17 | ≤ 9 | > 200 | 0.383 | 33 | 23 | 17 | 2.08 | COc1cncc(Cc2cc(-c3ccccc3)no2)c1 | Non-Toxic | Non-Toxic | Non-Toxic |

Reference: ChEMBL document CHEMBL4014346, “Lead Optimization Generates CYP11B1 Inhibitors of Pyridylmethyl Isoxazole Type with Improved Pharmacological Profile for the Treatment of Cushing's Disease” (J Med Chem, 2017)
